The record followed here is PMC5587398 (Journal of pharmaceutical and biomedical analysis, 2017).

Data set [1] in a line: Pharmacokinetic study in mice after single oral dose. In kind it is in vivo, male C57BL/6 mice. Summed up:
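Male C57BL/6 mice (~30 g; 12 total, n=4 per time point) got a single 30 mg/kg gavage, 10 mL/kg, in 20 mM citric buffer (pH~3). K2EDTA blood was drawn at 0.167–24 hr and the plasma stored at -80°C. Plasma was precipitated with ACN/MeOH 7/3 containing deuterated IS, then run on HILIC amide +ESI SRM (0.01–25 µM calibration). Non-compartmental parameters were taken from mean concentrations per time point.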

A short description of data set [2]: Pharmacokinetic study in rats after single oral dose. The following applies: plasma. In kind it is in vivo, male Sprague-Dawley rats. Summed up:
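Male Sprague-Dawley rats (~300 g, n=4) got a single 30 mg/kg oral gavage, 10 mL/kg, in 20 mM citric buffer (pH~3). K2EDTA blood was drawn at 0.167, 0.5, 1, 2, 3, 5, 7 and 24 hr, and plasma was stored at -80°C. Analysis used IS-containing ACN/MeOH precipitation and HILIC-UPLC-MS/MS. Non-compartmental analysis used linear-trapezoidal AUC; t1/2 = 0.693/λ, with λ from ≥3 terminal points.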

Where [3] appears, read: male, C57BL/6, mouse, plasma, po, 30 mg/kg.
Where [4] appears, read: male, Sprague-Dawley, rat, po, 30 mg/kg.

The half-life is the time in which the quantity being followed falls by half. Lower therefore signals rapid decline. As usually defined, the AUC(0-inf) is the area under the concentration-time curve extrapolated to infinity. Read a high AUC(0-inf) as more exposure. Broadly, the Cmax is the maximum level reached in the sampled fluid or tissue. Broadly, the Tmax is the time at which the peak concentration occurs. Compound `NC1=NCCN1CC(=O)O` [cyclocreatine, 1-Carboxymethyl-2-iminoimidazolidine] yielded a half-life in data set [1] (male, C57BL/6 (mice), Sprague-Dawley (rats), mouse, plasma, po, 30 mg/kg) of 420 to 480 min. In data set [1] (setting [3]), the AUC(0-inf) worked out at 84100 ng·h/mL, the Cmax came to 5620 ng/mL and the Tmax was 5 h. In data set [1] (rodents (mice and rats), PO administration, summary statement), the “absorption after PO administration” value is recorded as “well absorbed”. Further, the “t(1/2)” value in data set [2] (male SD rats (n=4), 30 mg/kg PO single dose, mean ± SD) amounted to 7.9 ± 0.9 h. For the same compound, in data set [2] (setting [4]), the AUC(0-inf) worked out at 91700 ± 18000 ng·h/mL, the Cmax is 13300 ± 2600 ng/mL and the Tmax came to 34.8 ± 28.8 min.
